Among the data in ChEMBL document CHEMBL1154882, “Hydrogenative desulphurization of thienopyrrolizinones: an easy and selective access to (Z)-phenethylidenepyrrolizinones with in vitro cytotoxic activity” (Eur J Med Chem, 2010) are inhibition and IC50 values, retold here.

Test [1] relates to KB. The experiment in a line: Cytotoxicity against human KB cells assessed as growth inhibition at 10 uM after 72 hrs by MTS assay. In kind it is functional. An outline of the steps: (§1)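 KB cells plated at 650 cells/well, treated 24 h later with compounds in DMSO at 10^-5 or 10^-6 M, in triplicate. Controls got DMSO at 1% final volume; taxotere 2.5×10^-10 M served as reference. After 72 h exposure, MTS reagent added for 3 h at 37 °C and absorbance read at 490 nm. Results given as percent inhibition of proliferation relative to control OD.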

The subject of test [2] is KB. The experiment in a line: Cytotoxicity against human KB cells assessed as growth inhibition at 1 uM after 72 hrs by MTS assay. The class given is functional. An outline of the steps: as §1
Test [3] deals with KB. The test is described as follows: Cytotoxicity against human KB cells assessed as growth inhibition after 72 hrs by MTS assay. The class given is functional, cell-based. The essentials: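 KB cells seeded at 650 cells/well and dosed 24 h later with DMSO solutions (1% final DMSO, also given to controls) over a range starting at 0.5 nM. After 72 h exposure, MTS added for 3 h at 37 °C and A490 read. Proliferation inhibition taken versus control OD. IC50 (50% inhibition) determined in separate duplicate for compounds giving over 80% inhibition at 10^-6 M.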

Test [4] can be described thus: Inhibition of tubulin.

Structures are written as SMILES.

Turning to `C/C(=C1\CC(=O)c2cccn21)c1ccc(Cl)cc1`, the inhibition at 10 µM in the test on KB [1] was 0%. Besides, the inhibition at 1 µM in the test on KB [2] was found to be 0%.

Regarding `CC(C)C1CC(=O)c2cccn21` (configuration not stated), the inhibition at 10 µM in the test on KB [1] was 0%. Besides, the inhibition at 1 µM with KB [2] amounted to 0%.

Take `CC(=O)O[C@@]12CO[C@@H]1C[C@H](O)[C@@]1(C)C(=O)[C@H](O)C3=C(C)[C@@H](OC(=O)[C@H](O)[C@@H](NC(=O)OC(C)(C)C)c4ccccc4)C[C@@](O)([C@@H](OC(=O)c4ccccc4)[C@H]21)C3(C)C` [DOCETAXEL]: in the test with KB [3], the concentration for half-maximal inhibition (IC50) is 0.4 nM.

Turning to `COc1ccc(-c2csc3c2-n2cccc2C3=O)cc1`, the concentration for half-maximal inhibition (IC50) in the test with KB [3] stood at 50 nM. Moreover, the inhibition at 10 µM with KB [1] was found to be 84%. Also, in the test on KB [2], the inhibition at 1 µM was 92%.

For `COc1ccc(-c2csc3c2-n2cccc2C3=O)cc1O`, the IC50 stood at 5.7 nM with KB [3] and 2900 nM in test [4]. The inhibition at 10 µM in the test with KB [1] was 86%. In the test with KB [2], the inhibition at 1 µM was 86%.

On to `COc1ccc(/C(C)=C2/CC(=O)c3cccn32)cc1O`, for which the half-maximal inhibitory concentration (IC50) in the test with KB [3] came out at 70 nM. Also, the inhibition at 10 µM in the test with KB [1] stood at 95%. In the test on KB [2], the inhibition at 1 µM was 91%.

Consider `COc1ccc(/C(C)=C2/CC(=O)c3cccn32)cc1`, for which the inhibition at 10 µM in the test on KB [1] came to 78%. Moreover, the inhibition at 1 µM in the test with KB [2] was 1%.
